The text below walks through data of ChEMBL document CHEMBL4052816, “Development of Clickable Monophosphoryl Lipid A Derivatives toward Semisynthetic Conjugates with Tumor-Associated Carbohydrate Antigens” (J Med Chem, 2017).

The subject of data set [1] is THP-1. The data set can be described thus: Immunostimulatory activity in human THP1 cells assessed as increase in IFN-gamma production at 20 ug/ml after 6 to 72 hrs by immunoassay. The data set is classed as functional, cell-based. An outline of the steps:
(§1)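 THP-1 cells (0.5 × 10^6/well) were grown in RPMI/10% FBS for 24 h, then given fresh medium containing compound at 20 μg/mL for 6, 24, 48 and 72 h. Cell-free supernatants were assayed for IL-8 and IL-6 by ELISA, and for IL-10, IFN-γ and TNF-α by a human Th1/Th2 multiplex bead immunoassay. Results were pooled from three independent experiments, means ± SD.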

The subject of data set [2] is BMDM. The data set can be described thus: Immunostimulatory activity in C57BL/6 mouse BMDM assessed as increase in CD40 production at 20 ug/ml after 6 to 72 hrs by flow cytometric method. The data set is classed as functional, cell-based. An outline of the steps:
(§2)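 C57BL/6 BMDM (0.5 × 10^6/well) were stimulated with compound at 20 μg/mL for 6, 24, 48 and 72 h. Cells were then stained with phycoerythrin-conjugated anti-CD40, anti-CD80 or anti-CD86, plus allophycocyanin-conjugated anti-MHC class II. Isotype antibodies set nonspecific binding, and cells were analysed by flow cytometry. Three independent experiments were run.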
Background: Flow cytometry measures light scatter and fluorescence of single cells or particles in a stream.

Data set [3] deals with BMDM. The experiment in a line: Immunostimulatory activity in C57BL/6 mouse BMDM assessed as increase in CD86 production at 20 ug/ml after 6 to 72 hrs by flow cytometric method. The data set is classed as functional, cell-based. An outline of the steps: as §2
Data set [4] concerns BMDM. The experiment in a line: Immunostimulatory activity in C57BL/6 mouse BMDM assessed as increase in MHC-class 2 production at 20 ug/ml after 6 to 72 hrs by flow cytometric method. It is filed as functional, cell-based. An outline of the steps:
as §2

In data set [5] the test system is BMDM. The data set can be described thus: Immunostimulatory activity in C57BL/6 mouse BMDM assessed as increase in CD80 production at 20 ug/ml after 6 to 72 hrs by flow cytometric method. It is filed as functional, cell-based. An outline of the steps: as §2
The subject of data set [6] is THP-1. The data set can be described thus: Immunostimulatory activity in human THP1 cells assessed as increase in IL-10 production at 20 ug/ml after 6 to 72 hrs by immunoassay. The data set is classed as functional, cell-based. An outline of the steps:
as §1

For data set [7], the system named is THP-1. The experiment in a line: Immunostimulatory activity in human THP1 cells assessed as increase in IL-8 production at 20 ug/ml after 6 to 72 hrs by ELISA. It is filed as functional, cell-based. An outline of the steps: as §1
A general note: An ELISA detects its analyte on a solid surface through an enzyme-linked reagent.

Data set [8] relates to BMDM. The experiment in a line: Immunostimulatory activity in C57BL/6 mouse BMDM assessed as increase in IL-12 production at 20 ug/ml after 6 to 72 hrs by immunoassay. The data set is classed as functional, cell-based. An outline of the steps: (§3)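 Bone marrow macrophages from wild-type C57BL/6 mice (0.5 × 10^6/well) were grown for 24 h, then given fresh medium containing compound at 20 μg/mL for 6, 24, 48 and 72 h. Three independent experiments were run, means ± SD.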

Data set [9] deals with BMDM. The experiment in a line: Immunostimulatory activity in C57BL/6 mouse BMDM assessed as increase in IL-6 production at 20 ug/ml after 6 to 72 hrs by ELISA. The data set is classed as functional, cell-based. An outline of the steps: as §3
Data set [10] has as its system BMDM. The data set can be described thus: Immunostimulatory activity in C57BL/6 mouse BMDM assessed as increase in IL-10 production at 20 ug/ml after 6 to 72 hrs by immunoassay. The data set is classed as functional, cell-based. An outline of the steps: as §3
In data set [11] the test system is BMDM. The data set can be described thus: Immunostimulatory activity in C57BL/6 mouse BMDM assessed as increase in IL-5 production at 20 ug/ml after 6 to 72 hrs by immunoassay. The data set is classed as functional, cell-based. An outline of the steps:
as §3

Data set [12] relates to THP-1. The data set can be described thus: Cytotoxicity against human THP1 cells assessed as decrease in cell viability at 0.1 to 20 ug/ml after 6 to 48 hrs by SRB assay. It is filed as cell-based. An outline of the steps: (§4)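 THP-1 cells and C57BL/6 wild-type bone marrow-derived macrophages were kept in RPMI with 10% FBS, penicillin and streptomycin at 37 °C and 5% CO2. BMDM medium also contained gentamycin. Cells were exposed to compound at 20, 10, 1 and 0.1 μg/mL, and viability was read with a colorimetric assay.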
On the technique in general: The SRB assay estimates cell density from bound dye.

The subject of data set [13] is THP-1. The experiment in a line: Immunostimulatory activity in human THP1 cells assessed as increase in TNF-alpha production at 20 ug/ml after 6 to 72 hrs by immunoassay. The data set is classed as functional, cell-based. An outline of the steps: as §1
The subject of data set [14] is BMDM. The experiment in a line: Immunostimulatory activity in C57BL/6 mouse BMDM assessed as increase in IL-2 production at 20 ug/ml after 6 to 72 hrs by immunoassay. It is filed as functional, cell-based. An outline of the steps: as §3
Data set [15] deals with BMDM. The data set can be described thus: Immunostimulatory activity in C57BL/6 mouse BMDM assessed as increase in TNFalpha production at 20 ug/ml after 6 to 72 hrs by ELISA. It is filed as functional, cell-based. An outline of the steps:
as §3

In data set [16] the test system is BMDM. The experiment in a line: Immunostimulatory activity in C57BL/6 mouse BMDM assessed as increase in IFN-gamma production at 20 ug/ml after 6 to 72 hrs by immunoassay. It is filed as functional, cell-based. An outline of the steps: as §3
The subject of data set [17] is BMDM. The experiment in a line: Immunostimulatory activity in C57BL/6 mouse BMDM assessed as increase in IL-4 production at 20 ug/ml after 6 to 72 hrs by immunoassay. The data set is classed as functional, cell-based. An outline of the steps:
as §3

For data set [18], the system named is BMDM. The experiment in a line: Immunostimulatory activity in C57BL/6 mouse BMDM assessed as increase in GM-CSF production at 20 ug/ml after 6 to 72 hrs by immunoassay. The data set is classed as functional, cell-based. An outline of the steps:
as §3

A short description of data set [19]: Cytotoxicity against C57BL/6 mouse BMDM assessed as decrease in cell viability at 20 ug/ml after 6 to 48 hrs by SRB assay. The data set is classed as cell-based. An outline of the steps:
as §4

Data set [20] relates to THP-1. The data set can be described thus: Immunostimulatory activity in human THP1 cells assessed as increase in IL-6 production at 20 ug/ml after 6 to 72 hrs by ELISA. The data set is classed as functional, cell-based. An outline of the steps: as §1

Active and inactive are the calls of the source. No cut-off for these calls is given here.

Turning to `CCCCCCCCCCCCCC(=O)O[C@H](CCCCCCCCCCC)CC(=O)O[C@@H]1[C@@H](NC(=O)C[C@@H](CCCCCCCCCCC)OC(=O)CCCCCCCCCCC)[C@H](OC[C@H]2OC(O)[C@H](NC(=O)C[C@@H](CCCCCCCCCCC)OC(=O)C[C@H](O)CCCCCCCCCCCCC)[C@@H](O)[C@@H]2O)O[C@H](CO)[C@H]1OP(=O)(O)O` (some centres not stated), the outcome with THP-1 [1] was inactive. Besides, the outcome with BMDM [2], with BMDM [3], with BMDM [4], with BMDM [5], in the data set on THP-1 [6] and in the data set on THP-1 [7] was Active.
Consider `CCCCCCCCCCCCCC(=O)O[C@H](CCCCCCCCCCC)CC(=O)O[C@@H]1[C@@H](NC(=O)C[C@@H](CCCCCCCCCCC)OC(=O)CCCCCCCCCCC)[C@H](OC[C@H]2OC(O)[C@H](NC(=O)C[C@H](O)CCCCCCCCCCC)[C@@H](OC(=O)C[C@H](O)CCCCCCCCCCC)[C@@H]2O)O[C@H](C(=O)NCCCCCSCCCO[C@H]2O[C@H](CO)[C@H](O)[C@H](O[C@@H]3O[C@H](CO)[C@H](O)[C@H](O)[C@H]3O)[C@H]2NC(C)=O)[C@H]1OP(=O)(O)O` (some centres not stated), for which the outcome with BMDM [8], in the data set with BMDM [2], in the data set on BMDM [10], with BMDM [3], with BMDM [11] and with BMDM [4] was inactive. For the same compound, the outcome in the data set on BMDM [14], in the data set on BMDM [5], in the data set on BMDM [15], with BMDM [16], in the data set on BMDM [17] and with BMDM [18] was inactive. For the same compound, the result in the data set with THP-1 [1], in the data set with BMDM [9], in the data set on THP-1 [13], with THP-1 [6] and with THP-1 [7] was Active. Moreover, the Activity result in the data set with THP-1 [12] is “Non-Toxic”.
Turning to `CCCCCCCCCCCCCC(=O)O[C@H](CCCCCCCCCCC)CC(=O)O[C@@H]1[C@@H](NC(=O)C[C@@H](CCCCCCCCCCC)OC(=O)CCCCCCCCCCC)[C@H](OC[C@H]2OC(O)[C@H](NC(=O)C[C@H](O)CCCCCCCCCCC)[C@@H](OC(=O)C[C@H](O)CCCCCCCCCCC)[C@@H]2O)O[C@H](C(=O)NCCCCCCN=[N+]=[N-])[C@H]1OP(=O)(O)O` (some centres not stated), the result in the data set with BMDM [8], in the data set with THP-1 [1], in the data set with BMDM [2], in the data set with BMDM [10], in the data set on BMDM [3] and with BMDM [11] was inactive. Besides, the outcome in the data set with BMDM [4], in the data set with BMDM [14], in the data set on BMDM [5], in the data set with BMDM [16], in the data set with BMDM [17] and with BMDM [18] was inactive. In addition, the Activity entry with THP-1 [12] is reported as “Non-Toxic”. Further, the outcome in the data set with THP-1 [13], in the data set on THP-1 [6] and in the data set on THP-1 [7] was Active.
With `CCCCCCCCCCCCCC(=O)O[C@H](CCCCCCCCCCC)CC(=O)O[C@@H]1[C@@H](NC(=O)C[C@@H](CCCCCCCCCCC)OC(=O)CCCCCCCCCCC)[C@H](OC[C@H]2OC(O)[C@H](NC(=O)C[C@H](O)CCCCCCCCCCC)[C@@H](OC(=O)C[C@H](O)CCCCCCCCCCC)[C@@H]2O)O[C@H](C(=O)NCCCCCSCCCO[C@H]2O[C@H](CO)[C@H](O)[C@H](O)[C@H]2NC(C)=O)[C@H]1OP(=O)(O)O` (some centres not stated), the result with BMDM [8], in the data set on BMDM [2], in the data set with BMDM [10], with BMDM [3], in the data set with BMDM [11] and in the data set with BMDM [4] was inactive. Further, the outcome with BMDM [14], with BMDM [5], in the data set on BMDM [16], in the data set on BMDM [17] and in the data set with BMDM [18] was inactive. For the same compound, the figures for the Activity result (in data set [19]; in the data set with THP-1 [12]) were “Toxic” and “Non-Toxic”, respectively. In addition, the outcome in the data set with THP-1 [1], in the data set on THP-1 [20], in the data set with BMDM [15], in the data set on THP-1 [6] and in the data set with THP-1 [7] was Active.
As to `CCCCCCCCCCCCCC(=O)O[C@H](CCCCCCCCCCC)CC(=O)O[C@@H]1[C@@H](NC(=O)C[C@@H](CCCCCCCCCCC)OC(=O)CCCCCCCCCCC)[C@H](OC[C@H]2OC(O)[C@H](NC(=O)C[C@H](O)CCCCCCCCCCC)[C@@H](OC(=O)C[C@H](O)CCCCCCCCCCC)[C@@H]2O)O[C@H](C(=O)O)[C@H]1OP(=O)(O)O` (some centres not stated), the outcome in the data set on BMDM [8], with THP-1 [1], with BMDM [2], with BMDM [10], in the data set on BMDM [3] and in the data set with BMDM [11] was inactive. Moreover, the outcome in the data set with BMDM [4], in the data set with BMDM [14], in the data set on BMDM [5], in the data set with BMDM [16], in the data set with BMDM [17] and in the data set with BMDM [18] was inactive. Also, the result in the data set with BMDM [9], in the data set on THP-1 [20], in the data set on THP-1 [13], with BMDM [15], with THP-1 [6] and in the data set with THP-1 [7] was Active. Further, the Activity entry in the data set with THP-1 [12] is recorded as “Non-Toxic”.
Consider `C#CCCCCNC(=O)[C@H]1O[C@@H](OC[C@H]2OC(O)[C@H](NC(=O)C[C@H](O)CCCCCCCCCCC)[C@@H](OC(=O)C[C@H](O)CCCCCCCCCCC)[C@@H]2O)[C@H](NC(=O)C[C@@H](CCCCCCCCCCC)OC(=O)CCCCCCCCCCC)[C@@H](OC(=O)C[C@@H](CCCCCCCCCCC)OC(=O)CCCCCCCCCCCCC)[C@@H]1OP(=O)(O)O` (some centres not stated), for which the result in the data set with BMDM [8], in the data set with THP-1 [1], in the data set on BMDM [2], in the data set with BMDM [10], in the data set on BMDM [3] and with BMDM [11] was inactive. Besides, the outcome in the data set with BMDM [4], in the data set on BMDM [14], in the data set on BMDM [5], in the data set with BMDM [16], in the data set with BMDM [17] and in the data set with BMDM [18] was inactive. The figures for the Activity entry (in data set [19]; in the data set with THP-1 [12]) were “Toxic” and “Non-Toxic”, respectively. The outcome in the data set with BMDM [9], in the data set with THP-1 [13], in the data set on BMDM [15], in the data set with THP-1 [6] and in the data set on THP-1 [7] was Active.
